Source: ChEMBL document CHEMBL1268987, “Identification of 2-oxo-N-(phenylmethyl)-4-imidazolidinecarboxamide antagonists of the P2X(7) receptor” (Bioorg Med Chem Lett, 2010)
In brackets after ≈: the same amount, converted by molar mass. Activity calls are given as the source filed them. The rule behind the calls is not given here.

Assays:
P2X purinoceptor 7 [1] = molecular target: T1, P2X purinoceptor 7 (Homo sapiens, UniProt Q99572); assay: Antagonist activity at human recombinant P2X7 receptor expressed in HEK293 cells by ethidium accumulation assay; assay type: functional, cell-based
T1 sequence (Q99572 whole entry): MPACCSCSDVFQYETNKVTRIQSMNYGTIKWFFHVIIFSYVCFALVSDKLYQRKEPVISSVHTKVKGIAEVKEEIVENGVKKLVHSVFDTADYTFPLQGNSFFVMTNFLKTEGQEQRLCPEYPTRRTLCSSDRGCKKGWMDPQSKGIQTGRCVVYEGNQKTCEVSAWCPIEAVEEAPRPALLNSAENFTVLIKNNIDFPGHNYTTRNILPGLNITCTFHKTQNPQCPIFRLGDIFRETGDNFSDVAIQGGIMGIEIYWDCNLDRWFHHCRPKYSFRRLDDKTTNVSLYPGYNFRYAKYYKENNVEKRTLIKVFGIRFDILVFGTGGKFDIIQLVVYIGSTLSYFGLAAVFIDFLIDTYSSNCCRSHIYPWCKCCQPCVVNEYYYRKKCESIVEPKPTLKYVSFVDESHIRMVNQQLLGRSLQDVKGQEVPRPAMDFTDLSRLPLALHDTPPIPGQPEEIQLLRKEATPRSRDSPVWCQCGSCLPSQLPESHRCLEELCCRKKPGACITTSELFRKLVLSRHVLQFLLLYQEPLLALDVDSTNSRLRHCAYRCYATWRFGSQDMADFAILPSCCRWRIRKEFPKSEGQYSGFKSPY
Method in brief: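 Ethidium accumulation read-out: ATP activation of the receptor opens a large pore, and uptake of ethidium bromide dye into the cells is measured by fluorescence.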

MDCK = assay: Efflux ratio of permeability from apical to basolateral side over basolateral to apical side in MDCK cells expressing MDR; assay type: ADME, cell-based, Canis lupus familiaris; details: dog
P2X purinoceptor 7 [2] = molecular target: T2, P2X purinoceptor 7 (Rattus norvegicus, UniProt Q64663); assay: Antagonist activity at rat recombinant P2X7 receptor; assay type: functional
T2 sequence (Q64663 whole entry): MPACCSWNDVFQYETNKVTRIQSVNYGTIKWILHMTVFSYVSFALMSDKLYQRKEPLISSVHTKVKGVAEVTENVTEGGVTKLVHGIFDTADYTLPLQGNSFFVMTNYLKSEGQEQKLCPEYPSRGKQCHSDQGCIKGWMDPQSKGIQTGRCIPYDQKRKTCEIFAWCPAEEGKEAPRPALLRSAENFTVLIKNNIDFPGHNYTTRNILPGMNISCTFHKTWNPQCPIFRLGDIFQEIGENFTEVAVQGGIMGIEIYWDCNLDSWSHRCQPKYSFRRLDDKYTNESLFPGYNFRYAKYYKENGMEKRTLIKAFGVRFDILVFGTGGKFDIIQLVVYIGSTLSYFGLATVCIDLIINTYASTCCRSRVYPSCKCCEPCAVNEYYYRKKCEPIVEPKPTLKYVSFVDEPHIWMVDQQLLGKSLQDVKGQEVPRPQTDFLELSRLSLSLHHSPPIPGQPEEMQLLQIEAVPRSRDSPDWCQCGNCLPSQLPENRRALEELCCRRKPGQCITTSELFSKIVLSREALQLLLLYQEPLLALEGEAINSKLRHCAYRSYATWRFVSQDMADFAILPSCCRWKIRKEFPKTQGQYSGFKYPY

[3] = Half life in rat at 3 mg/kg, po; assay type: ADME, organism-based; design: dose 3 mg/kg, route oral; details: in vivo
[4] = Cmax in rat at 3 mg/kg, po; assay type: ADME, organism-based; design: dose 3 mg/kg, route oral; details: in vivo
Rattus norvegicus [5] = assay: Reversal of FCA-induced hypersensitivity in rat chronic joint pain model at 20 mg/kg, po after 1 to 6 hrs; assay type: functional, organism-based; design: dose 20 mg/kg
Method in brief: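 Chronic joint pain model in rat. Hypersensitivity was induced by intra-articular FCA, and oral dosing at 20 mg/kg began 13 days post FCA. Response was assessed at 1, 3 and 6 h post-dose. Celecoxib at 30 mg/kg po served as comparator.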

[6] = Lipophilicity, log D of the compound at pH 7.4; assay type: physicochemical; details: buffer
[7] = Ratio of drug level in brain to plasma in rat chronic joint pain model at 20 mg/kg, po after 1 hr; assay type: ADME, organism-based; design: dose 20 mg/kg, route oral; details: brain and plasma, read-out: BBR
[8] = Clearance in rat at 3 mg/kg, po; assay type: ADME, organism-based; design: dose 3 mg/kg, route oral; details: in vivo
[9] = Drug level in rat chronic joint pain model blood at 20 mg/kg, po after 1 hr; assay type: ADME, organism-based; design: dose 20 mg/kg, route oral; details: read-out: Drug uptake
Method in brief: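 In the rat chronic joint pain model, blood concentrations were measured 1.0 h after a 20 mg/kg oral dose.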

[10] = Half life in dog at 1 mg/kg, iv and 3 mg/kg, po; assay type: ADME, organism-based, Canis lupus familiaris; details: in vivo
Method in brief: (§1)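 Cross-species pharmacokinetics (rat, dog, monkey), n = 3 per species. Parameters were derived from 1 mg/kg iv or 3 mg/kg po profiles: blood clearance, Vss, half-life and oral bioavailability.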

[11] = Clearance in rat blood at 1 mg/kg, iv and 3 mg/kg, po; assay type: ADME, organism-based; method in brief: as §1
[12] = Clearance in dog blood at 1 mg/kg, iv and 3 mg/kg, po; assay type: ADME, organism-based, Canis lupus familiaris; method in brief: as §1
[13] = Oral bioavailability in rat at 1 mg/kg, iv and 3 mg/kg, po; assay type: ADME, organism-based; details: in vivo; method in brief: as §1
[14] = Volume of distribution at steady state in monkey at 1 mg/kg, iv and 3 mg/kg, po; assay type: ADME, organism-based, Macaca mulatta; details: rhesus monkey, in vivo, read-out: Vdss; method in brief: as §1
[15] = Half life in rat at 1 mg/kg, iv and 3 mg/kg, po; assay type: ADME, organism-based; details: in vivo; method in brief: as §1
[16] = Solubility of the compound in FeSSIF; assay type: physicochemical
[17] = Oral bioavailability in monkey at 1 mg/kg, iv and 3 mg/kg, po; assay type: ADME, organism-based, Macaca mulatta; details: rhesus monkey, in vivo; method in brief: as §1
[18] = Clearance in monkey blood at 1 mg/kg, iv and 3 mg/kg, po; assay type: ADME, organism-based, Macaca mulatta; details: rhesus monkey; method in brief: as §1
[19] = Protein binding in rat plasma; assay type: ADME, cell-free; details: read-out: PPB (converted)
[20] = Volume of distribution at steady state in dog at 1 mg/kg, iv and 3 mg/kg, po; assay type: ADME, organism-based, Canis lupus familiaris; details: in vivo, read-out: Vdss; method in brief: as §1
[21] = Half life in rat blood at 1 mg/kg, iv; assay type: ADME, organism-based; design: dose 1 mg/kg, route intravenous
[22] = Volume of distribution at steady state in rat at 1 mg/kg, iv and 3 mg/kg, po; assay type: ADME, organism-based; details: in vivo, read-out: Vdss; method in brief: as §1
[23] = Oral bioavailability in dog at 1 mg/kg, iv and 3 mg/kg, po; assay type: ADME, organism-based, Canis lupus familiaris; details: in vivo; method in brief: as §1
[24] = Half life in monkey at 1 mg/kg, iv and 3 mg/kg, po; assay type: ADME, organism-based, Macaca mulatta; details: rhesus monkey, in vivo; method in brief: as §1
[25] = (§2) Clearance in rat blood at 1 mg/kg, iv; assay type: ADME, organism-based; design: dose 1 mg/kg, route intravenous; details: blood
Method in brief: (§3)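 Rat blood clearance was determined after a single iv infusion at 1 mg/kg.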

[26] = Metabolic stability in rat liver microsomes assessed as intrinsic clearance measured per gram of tissue; assay type: ADME, Microsome
Rattus norvegicus [27] = assay: as §2; assay type: ADME, organism-based; design: dose 1 mg/kg, route intravenous; details: in vivo; method in brief: as §3

## CN1C(=O)OC[C@H]1C(=O)NCc1cccc(C(F)(F)F)c1Cl
P2X purinoceptor 7 [1]
  IC50: 0.0158 µM

## CN1C(=O)C(F)(F)C[C@H]1C(=O)NCc1cccc(C(F)(F)F)c1Cl
P2X purinoceptor 7 [1]
  IC50: 0.00398 µM

## CN1C(=O)N(CCN2CCOCC2)C[C@H]1C(=O)NCc1cccc(C(F)(F)F)c1Cl
P2X purinoceptor 7 [1]
  IC50: 0.0251 µM
MDCK
  Ratio: 11.9

## Cc1ncccc1N1C[C@@H](C(=O)NCc2ccc(Cl)cc2Cl)N(C)C1=O
P2X purinoceptor 7 [2]
  IC50: 0.0631 µM
[3]
  half-life: 2.3 h
[4]
  Cmax: 1070 ng/mL
Rattus norvegicus [5]
  Activity: inactive
P2X purinoceptor 7 [1]
  IC50: 0.01 µM
[6]
  logD: 2.2
[7]
  Kp at 1 h: < 0.1
[8]
  CL/F: 17 mL/min/kg
[9]
  concentration at 1 h: 16.8 µM
MDCK
  Ratio: 4.9

## CN1C(=O)C(C)(C)C[C@H]1C(=O)NCc1cccc(C(F)(F)F)c1Cl
P2X purinoceptor 7 [1]
  IC50: 0.0251 µM

## CN1C(=O)NC[C@H]1C(=O)NCc1cccc(C(F)(F)F)c1Cl
P2X purinoceptor 7 [1]
  IC50: 0.00398 µM
MDCK
  Ratio: 2.1

## Cc1cc(N2C[C@@H](C(=O)NCc3cccc(C(F)(F)F)c3Cl)N(C)C2=O)ccn1
P2X purinoceptor 7 [1]
  IC50: 0.01 µM
MDCK
  Ratio: 1.9

## CN1C(=O)COC[C@H]1C(=O)NCc1cccc(C(F)(F)F)c1Cl
P2X purinoceptor 7 [1]
  IC50: 0.00398 µM

## CN1C(=O)NC[C@H]1C(=O)NCc1cccc(Cl)c1Cl
P2X purinoceptor 7 [1]
  IC50: 0.0251 µM

## Cc1ncccc1N1C[C@@H](C(=O)NCc2cccc(C(F)(F)F)c2Cl)N(C)C1=O
P2X purinoceptor 7 [1]
  IC50: 0.00501 µM
MDCK
  Ratio: 4.4

## CN1C(=O)NC[C@H]1C(=O)NCc1ccc(Cl)cc1Cl
[10]
  half-life: 5.7 h
[11]
  clearance: 6 mL/min/kg
[12]
  clearance: 2 mL/min/kg
[13]
  bioavailability: 100%
Rattus norvegicus [5]
  Activity: Active
[14]
  Vd: 1.2 L/kg
P2X purinoceptor 7 [1]
  IC50: 0.01 µM
[15]
  half-life: 2.8 h
[16]
  solubility: 780 µg/mL (≈ 2580 µM)
[17]
  bioavailability: 99%
[18]
  clearance: 7 mL/min/kg
[19]
  fraction unbound: 0.35
[20]
  Vd: 0.8 L/kg
[7]
  Kp at 1 h: 0.3
[9]
  concentration at 1 h: 56.4 µM
[21]
  half-life: 2.8 h
[22]
  Vd: 1.3 L/kg
[23]
  bioavailability: 100%
[24]
  half-life: 2.9 h
[25]
  clearance: 6 mL/min/kg

## CN1C(=O)CC[C@H]1C(=O)NCc1cccc(C(F)(F)F)c1Cl [GSK1482160]
[10]
  half-life: 0.7 h
[11]
  clearance: 9 mL/min/kg
P2X purinoceptor 7 [2]
  IC50: 0.251 µM
[12]
  clearance: 14 mL/min/kg
[14]
  Vd: 1.1 L/kg
[15]
  half-life: 1.5 h
[17]
  bioavailability: 57%
[18]
  clearance: 17 mL/min/kg
[20]
  Vd: 0.9 L/kg
[22]
  Vd: 1 L/kg
[23]
  bioavailability: 69%
[24]
  half-life: 0.9 h

## Cc1cccc(N2C[C@@H](C(=O)NCc3cccc(C(F)(F)F)c3Cl)N(C)C2=O)n1
P2X purinoceptor 7 [1]
  IC50: 0.0794 µM

## CN1CCC(N2C[C@@H](C(=O)NCc3cccc(C(F)(F)F)c3Cl)N(C)C2=O)CC1
P2X purinoceptor 7 [1]
  IC50: 0.0316 µM
MDCK
  Ratio: 3.2

## CN1C(=O)N(c2cn(C)cn2)C[C@H]1C(=O)NCc1cccc(C(F)(F)F)c1Cl
P2X purinoceptor 7 [1]
  IC50: 0.00251 µM

## CN1C(=O)N(c2nccn2C)C[C@H]1C(=O)NCc1cccc(C(F)(F)F)c1Cl
P2X purinoceptor 7 [1]
  IC50: 0.00398 µM
MDCK
  Ratio: 5.3

## CN1C[C@@H](C(=O)NCc2ccc(Cl)cc2Cl)N(C)C1=O
P2X purinoceptor 7 [1]
  IC50: 0.002 µM
[26]
  CLint scaled: < 0.5 mL/min/g
[21]
  half-life: 0.6 h
Rattus norvegicus [27]
  clearance: 30 mL/min/kg

## CN1C[C@@H](C(=O)NCc2cccc(Cl)c2Cl)N(C)C1=O
P2X purinoceptor 7 [1]
  IC50: 0.01 µM
[21]
  half-life: 0.4 h
[25]
  clearance: 49 mL/min/kg
